Reference: ChEMBL document CHEMBL2375359, “Synthesis and antibacterial evaluation of novel pleuromutilin derivatives” (2013)
Converted amounts (≈) assume the structure as drawn.

Test system: Staphylococcus aureus
Experiment: Antibacterial activity against methicillin-resistant Staphylococcus aureus at 320 ug/ml after 24 hrs by Oxford cup assay
Assay type: functional
Conditions: read-out: IZ
Outline: (§1)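 Oxford cup diffusion: clinical isolate inoculum in 0.9% saline set by McFarland standard, spread evenly on nutrient agar. Cups placed equidistant on the surface and filled with compound solutions prepared as for the agar dilution test, at several concentrations. Inhibition zone measured after 24 h at 37 °C.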

SMILES	zone of inhibition at 320 µg/mL [mm]
C=C[C@]1(C)C[C@@H](OC(=O)CSC(C)(C)CNC(=O)[C@@H](N)c2ccccc2)[C@]2(C)[C@H](C)CC[C@]3(CCC(=O)[C@H]32)[C@@H](C)[C@@H]1O	10.3

Test system: Streptococcus agalactiae
Experiment: Antibacterial activity against Streptococcus agalactiae after 48 hrs by agar dilution method
Assay type: functional
Conditions: not given
Outline: (§2)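 Agar dilution per NCCLS on clinical isolates. 2-fold serial dilutions of compound (2 mL) mixed into 18 mL hot Mueller-Hinton agar. Inoculum from blood slants, adjusted to approx. 10⁵–10⁶ cfu/mL in sterile 0.90% NaCl, then spotted onto the plates. Incubated 36.5 °C, 48 h. MIC is the lowest concentration giving complete growth inhibition. Run in triplicate at pH 7.40.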

SMILES	MIC [µg/mL]
C=C[C@]1(C)C[C@@H](OC(=O)CSC(C)(C)CNC(=O)[C@@H](N)c2ccccc2)[C@]2(C)[C@H](C)CC[C@]3(CCC(=O)[C@H]32)[C@@H](C)[C@@H]1O	8 (≈ 13.4 µM)

Test system: Staphylococcus epidermidis
Experiment: Antibacterial activity against methicillin-resistant Staphylococcus epidermidis at 80 ug/ml after 24 hrs by Oxford cup assay
Assay type: functional
Conditions: read-out: IZ
Outline: as §1

SMILES	zone of inhibition at 80 µg/mL [mm]
C=C[C@]1(C)C[C@@H](OC(=O)CSC(C)(C)CNC(=O)[C@@H](N)c2ccccc2)[C@]2(C)[C@H](C)CC[C@]3(CCC(=O)[C@H]32)[C@@H](C)[C@@H]1O	10.3

Test system: Escherichia coli
Experiment: Antibacterial activity against Escherichia coli at 160 ug/ml after 24 hrs by Oxford cup assay
Assay type: functional
Conditions: read-out: IZ
Outline: (§3)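 Oxford cup diffusion with clinical isolates. Inoculum made in 0.9% saline to a McFarland standard and spread evenly on nutrient agar. Compound solutions, prepared as for the agar dilution test, were added at the stated concentration to Oxford cups set equidistant on the agar surface. Inhibition zones were measured after 24 h at 37 °C.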

SMILES	zone of inhibition at 160 µg/mL [mm]
C=C[C@]1(C)C[C@@H](OC(=O)CSC(C)(C)CNC(=O)[C@@H](N)c2ccccc2)[C@]2(C)[C@H](C)CC[C@]3(CCC(=O)[C@H]32)[C@@H](C)[C@@H]1O	9.89

Test system: Streptococcus agalactiae
Experiment: Antibacterial activity against Streptococcus agalactiae at 80 ug/ml after 24 hrs by Oxford cup assay
Assay type: functional
Conditions: read-out: IZ
Outline: as §3

SMILES	zone of inhibition at 80 µg/mL [mm]
C=C[C@]1(C)C[C@@H](OC(=O)CSC(C)(C)CNC(=O)[C@@H](N)c2ccccc2)[C@]2(C)[C@H](C)CC[C@]3(CCC(=O)[C@H]32)[C@@H](C)[C@@H]1O	10.7

Test system: Escherichia coli
Experiment: Antibacterial activity against Escherichia coli after 48 hrs by agar dilution method
Assay type: functional
Conditions: not given
Outline: as §2

SMILES	MIC [µg/mL]
C=C[C@]1(C)C[C@@H](OC(=O)CSC(C)(C)CNC(=O)[C@@H](N)c2ccccc2)[C@]2(C)[C@H](C)CC[C@]3(CCC(=O)[C@H]32)[C@@H](C)[C@@H]1O	4 (≈ 6.68 µM)

Test system: Escherichia coli
Experiment: Antibacterial activity against Escherichia coli at 80 ug/ml after 24 hrs by Oxford cup assay
Assay type: functional
Conditions: read-out: IZ
Outline: as §3

SMILES	zone of inhibition at 80 µg/mL [mm]
C=C[C@]1(C)C[C@@H](OC(=O)CSC(C)(C)CNC(=O)[C@@H](N)c2ccccc2)[C@]2(C)[C@H](C)CC[C@]3(CCC(=O)[C@H]32)[C@@H](C)[C@@H]1O	10

Test system: Staphylococcus aureus
Experiment: Antibacterial activity against methicillin-resistant Staphylococcus aureus after 48 hrs by agar dilution method
Assay type: functional
Conditions: not given
Outline: (§4)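 Agar dilution per NCCLS: 2-fold serial dilutions incorporated into hot Mueller-Hinton agar. Clinical isolates grown from blood slants, suspended in sterile 0.90% NaCl to about 10⁵–10⁶ cfu/mL, spotted onto plates. Incubation 36.5 °C, 48 h. MIC taken as the lowest concentration giving complete growth inhibition. Run in triplicate at pH 7.40.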

SMILES	MIC [µg/mL]
C=C[C@]1(C)C[C@@H](OC(=O)CSC(C)(C)CNC(=O)[C@@H](N)c2ccccc2)[C@]2(C)[C@H](C)CC[C@]3(CCC(=O)[C@H]32)[C@@H](C)[C@@H]1O	0.25 (≈ 0.417 µM)

Test system: Staphylococcus aureus
Experiment: Antibacterial activity against methicillin-resistant Staphylococcus aureus at 80 ug/ml after 24 hrs by Oxford cup assay
Assay type: functional
Conditions: read-out: IZ
Outline: as §1

SMILES	zone of inhibition at 80 µg/mL [mm]
C=C[C@]1(C)C[C@@H](OC(=O)CSC(C)(C)CNC(=O)[C@@H](N)c2ccccc2)[C@]2(C)[C@H](C)CC[C@]3(CCC(=O)[C@H]32)[C@@H](C)[C@@H]1O	9.82

Test system: Staphylococcus epidermidis
Experiment: Antibacterial activity against methicillin-resistant Staphylococcus epidermidis at 160 ug/ml after 24 hrs by Oxford cup assay
Assay type: functional
Conditions: read-out: IZ
Outline: as §1

SMILES	zone of inhibition at 160 µg/mL [mm]
C=C[C@]1(C)C[C@@H](OC(=O)CSC(C)(C)CNC(=O)[C@@H](N)c2ccccc2)[C@]2(C)[C@H](C)CC[C@]3(CCC(=O)[C@H]32)[C@@H](C)[C@@H]1O	10.6

Test system: Staphylococcus aureus
Experiment: Antibacterial activity against methicillin-resistant Staphylococcus aureus at 160 ug/ml after 24 hrs by Oxford cup assay
Assay type: functional
Conditions: read-out: IZ
Outline: as §1

SMILES	zone of inhibition at 160 µg/mL [mm]
C=C[C@]1(C)C[C@@H](OC(=O)CSC(C)(C)CNC(=O)[C@@H](N)c2ccccc2)[C@]2(C)[C@H](C)CC[C@]3(CCC(=O)[C@H]32)[C@@H](C)[C@@H]1O	10.1

Test system: Streptococcus agalactiae
Experiment: Antibacterial activity against Streptococcus agalactiae at 160 ug/ml after 24 hrs by Oxford cup assay
Assay type: functional
Conditions: read-out: IZ
Outline: as §3

SMILES	zone of inhibition at 160 µg/mL [mm]
C=C[C@]1(C)C[C@@H](OC(=O)CSC(C)(C)CNC(=O)[C@@H](N)c2ccccc2)[C@]2(C)[C@H](C)CC[C@]3(CCC(=O)[C@H]32)[C@@H](C)[C@@H]1O	10.4

Test system: Streptococcus agalactiae
Experiment: Antibacterial activity against Streptococcus agalactiae at 320 ug/ml after 24 hrs by Oxford cup assay
Assay type: functional
Conditions: read-out: IZ
Outline: as §3

SMILES	zone of inhibition at 320 µg/mL [mm]
C=C[C@]1(C)C[C@@H](OC(=O)CSC(C)(C)CNC(=O)[C@@H](N)c2ccccc2)[C@]2(C)[C@H](C)CC[C@]3(CCC(=O)[C@H]32)[C@@H](C)[C@@H]1O	11.2

Test system: Escherichia coli
Experiment: Antibacterial activity against Escherichia coli at 320 ug/ml after 24 hrs by Oxford cup assay
Assay type: functional
Conditions: read-out: IZ
Outline: as §3

SMILES	zone of inhibition at 320 µg/mL [mm]
C=C[C@]1(C)C[C@@H](OC(=O)CSC(C)(C)CNC(=O)[C@@H](N)c2ccccc2)[C@]2(C)[C@H](C)CC[C@]3(CCC(=O)[C@H]32)[C@@H](C)[C@@H]1O	10.7

Test system: Staphylococcus epidermidis
Experiment: Antibacterial activity against methicillin-resistant Staphylococcus epidermidis at 320 ug/ml after 24 hrs by Oxford cup assay
Assay type: functional
Conditions: read-out: IZ
Outline: as §1

SMILES	zone of inhibition at 320 µg/mL [mm]
C=C[C@]1(C)C[C@@H](OC(=O)CSC(C)(C)CNC(=O)[C@@H](N)c2ccccc2)[C@]2(C)[C@H](C)CC[C@]3(CCC(=O)[C@H]32)[C@@H](C)[C@@H]1O	11.2

Test system: Staphylococcus epidermidis
Experiment: Antibacterial activity against methicillin-resistant Staphylococcus epidermidis after 48 hrs by agar dilution method
Assay type: functional
Conditions: not given
Outline: as §4

SMILES	MIC [µg/mL]
C=C[C@]1(C)C[C@@H](OC(=O)CSC(C)(C)CNC(=O)[C@@H](N)c2ccccc2)[C@]2(C)[C@H](C)CC[C@]3(CCC(=O)[C@H]32)[C@@H](C)[C@@H]1O	4 (≈ 6.68 µM)
